Bioassay records as filed in PubChem.
T cruzi growth-1 = T. cruzi intracellular proliferation inhibitors, primary screen, cell-based, beta-gal Tulahuen parasites, NIH3T3 host, luminescence; 5.9% of 77,000 active; AID 624255, 2012; inhibition, % at 8.34 µM; T. cruzi beta-gal in NIH3T3, GalScreen luminescence, 90 h;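 active = mean inhibition above about 93%, with at least 55% of replicates each passing it, limit read from the data, passing the limit was not always enough; inconclusive = only one of those two conditions holds; inactive = neither condition holds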
IDH1 R132H inh = inhibitors of IDH1 R132H reductase, primary screen, biochemical, plate reader, single point | Isocitrate dehydrogenase [NADP] cytoplasmic (Homo sapiens), O75874 | diaphorase/resazurin fluorescence, 60 min | inhibition, % at 10 µM | 0.18% of 70,000 active; in the data active = inhibition above about 34%; inconclusive = no clear call, values can overlap the other calls; inactive = below about 11%;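 note: 0% = DMSO and 100% = no enzyme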
Target sequence (O75874 whole entry R132H): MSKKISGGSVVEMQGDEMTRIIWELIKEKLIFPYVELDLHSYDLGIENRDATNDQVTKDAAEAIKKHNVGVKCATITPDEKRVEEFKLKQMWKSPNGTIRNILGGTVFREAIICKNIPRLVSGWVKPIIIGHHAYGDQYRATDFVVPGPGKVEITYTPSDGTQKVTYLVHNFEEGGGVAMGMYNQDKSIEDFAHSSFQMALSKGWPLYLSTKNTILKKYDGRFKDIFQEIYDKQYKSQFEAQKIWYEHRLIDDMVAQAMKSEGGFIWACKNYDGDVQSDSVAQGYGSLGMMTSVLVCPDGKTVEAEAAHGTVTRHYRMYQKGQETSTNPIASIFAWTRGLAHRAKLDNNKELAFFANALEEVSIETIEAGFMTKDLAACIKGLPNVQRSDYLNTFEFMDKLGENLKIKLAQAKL
GASC1 inh = inhibitors of GASC-1 (KDM4C) histone demethylase, primary screen, biochemical, single concentration HTS. AID 720574, 2013. inhibition, % at 12.5 µM. GST-KDM4C 2-372, H3K9me3 peptide, LANCE TR-FRET. 0.15% of 96,000 active. Lysine-specific demethylase 4C (Homo sapiens), Q9H3R0;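 active = mean replicate inhibition above about 25%, with at least 55% of replicates also reaching it, limit read from the data, passing the limit was not always enough; inconclusive = only one of those two conditions met; inactive = neither condition met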
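Test system – GST-tagged GASC-1 (JMJD2C) catalytic fragment, aa 2-372 · Medium – HEPES buffer, pH 7.5, plus ascorbate · Reagent – H3K9me3 peptide with Fe(II)/2OG · Compound – one test concentration per compound · Timing – 30 min reaction, 60 min detection, RT · Technique – TR-FRET with Eu antibody and ULight streptavidin, EDTA stop · Read-out basis – inhibition from TR-FRET ratio decrease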
T cruzi growth-2 = T. cruzi intracellular proliferation inhibitors, confirmation, cell-based, NIH3T3 host, beta-gal parasite, luminescence, cherry-pick; shares compounds with T cruzi growth-1; T. cruzi beta-gal in NIH3T3, GalScreen luminescence, 90 h; inhibition, % at 8.35 µM; 72% of 5,600 active; AID 651739, 2012;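 active = mean replicate inhibition above about 95% and at least 55% of replicates individually reaching it, limit read from the data; inconclusive = only one of the two criteria is met; inactive = neither criterion is met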
T cruzi growth-3 = inhibitors of intracellular T. cruzi replication, confirmation, NIH3T3 host cells, beta-gal parasites, cherry-pick, set 2 | shares compounds with T cruzi growth-1 | T. cruzi beta-gal in NIH3T3, GalScreen luminescence, 90 h | inhibition, % at 2.09 µM | 21% of 5,600 active | AID 651740, 2012;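 active = mean inhibition above about 95%, with at least 55% of replicates also reaching it, limit read from the data; inconclusive = meets just one of the two conditions; inactive = meets neither condition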;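 note: plate controls were neutral control median for no effect and positive control median for full effect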
3T3 cytotox = cytotoxicity in mouse NIH/3T3 fibroblasts, confirmation, cytotoxicity control for T. cruzi proliferation inhibitor project, cell-based, cherry-pick, single point. shares compounds with T cruzi growth-1. 14% of 5,600 active. cytotoxicity (signal decrease), % at 8.35 µM. NIH/3T3 viability, CellTiter-Glo ATP luminescence, 90 h;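 active = mean signal decrease across replicates above about 35% based on untreated-well scatter, with enough replicates individually passing, limit read from the data; inconclusive = no rule stated though some were filed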;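 note: 0% = median of neutral control wells and 100% = median of positive control wells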
NIH3T3 tox 2 = NIH/3T3 fibroblast cytotoxicity, confirmation, cytotoxicity control, cell-based, cherry-pick, single point, set 2; shares compounds with T cruzi growth-1; inhibition, % at 24.9 µM; AID 651744, 2012; NIH/3T3 viability, CellTiter-Glo ATP luminescence, 90 h; 56% of 5,600 active;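 active = mean loss of cell viability signal at or above a set limit, and enough replicates individually reaching it; inconclusive = meets only the mean limit or only the replicate share; inactive = meets neither condition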;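 note: 0% = median of neutral control wells and 100% = median of positive control wells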
An asterisk follows results filed as active; u = inconclusive; x = no result shown. The entries come from a sample that favours hits as a whole.

SMILES	T cruzi growth-1	IDH1 R132H inh	GASC1 inh	T cruzi growth-2	T cruzi growth-3	3T3 cytotox	NIH3T3 tox 2
C[C@@H]1CCCCO[C@H](CN(C)S(=O)(=O)c2ccc(Cl)cc2)[C@H](C)CN([C@H](C)CO)C(=O)c2cc(NS(=O)(=O)c3ccc(F)cc3)ccc2O1	88	0	1	x	x	x	x
COCC#Cc1ccc2c(c1)O[C@@H](CN(C)C(=O)Nc1ccc(OC)cc1)[C@H](C)CN([C@@H](C)CO)S2(=O)=O	-84	0	-2	x	x	x	x
O=C(CCCCCC(=O)Nc1ccccc1O)N/N=C/c1cccc(O)c1	x	0	x	x	x	x	x
Cc1cccc(-c2ccc([C@@H]3[C@@H](CO)N4CCCCN(S(=O)(=O)c5cccs5)C[C@@H]34)cc2)c1	115*	x	-3	106*	32	44*	70*
Cc1cccc(NC(=O)c2ccc(OC(C)C(=O)Nc3ccc(Br)cc3)cc2)c1C (stereo unspecified)	x	0	x	x	x	x	x
CCc1ccccc1NC(=O)CSc1ncnc2sc(C)c(C)c12	x	0	x	x	x	x	x
COc1cccc(S(=O)(=O)N2CCCCN3[C@H](CO)[C@H](c4ccc(-c5cncnc5)cc4)[C@H]3C2)c1	82	x	0	x	x	x	x
CC1CCc2c(sc3ncnc(SCC(=O)Nc4cccc(Cl)c4Cl)c23)C1 (stereo unspecified)	x	0	x	x	x	x	x
CCOc1ccc2nc(SCC(=O)Nc3c(C)cccc3C)[nH]c2c1	x	-1	x	x	x	x	x
CC(C)(O)C#Cc1ccc([C@@H]2[C@@H](CO)N3CCCCN(Cc4ccccc4F)C[C@@H]23)cc1	47	x	-1	x	x	x	x
C[C@@H]1CN([C@H](C)CO)C(=O)c2cc(NC(=O)Nc3cccc4ccccc34)ccc2O[C@H]1CN(C)Cc1ccc(C(F)(F)F)cc1	106*	0	-1	105*	59	20	u
C[C@H]1CN([C@@H](C)CO)C(=O)c2cc(NC(=O)Nc3ccc4c(c3)OCO4)ccc2O[C@H]1CN(C)Cc1ccc(Cl)c(Cl)c1	-84	x	0	x	x	x	x
N#C[C@H]1[C@@H](c2ccc(-c3cccnc3)cc2)[C@@H](CO)N1C(=O)Nc1ccc(F)cc1	105*	x	1	108*	56	-30	-8
C[C@@H]1CN([C@@H](C)CO)S(=O)(=O)c2ccc(C3=CCCCC3)cc2O[C@@H]1CN(C)C(=O)Cc1ccncc1	97*	x	-2	89	59	19	32*
C=CCNC1=C2C[C@@H](C)C[C@H](OC)[C@H](O)[C@@H](C)/C=C(\C)[C@H](OC(N)=O)[C@@H](OC)C=C/C=C(/C)C(=O)NC(=CC1=O)C2=O	x	0	x	x	x	x	x
C[C@H](CO)N1C[C@H](C)[C@H](CN(C)C)Oc2cc(C#Cc3ccc(F)cc3)ccc2S1(=O)=O	-168	-1	1	x	x	x	x
COc1cccc(-c2cnc3c(c2)C(=O)N([C@H](C)CO)C[C@H](C)[C@H](CN(C)Cc2cccc(C)c2)O3)c1	96*	-1	-3	90	17	9	u
C[C@H](CO)N1C[C@H](C)[C@H](CN(C)C(=O)Nc2ccc(C(F)(F)F)cc2)OCCCC[C@H](C)Oc2ccc(NC(=O)NC3CCCCC3)cc2C1=O	122*	x	-1	u	106*	11	4
O=S(=O)(c1ccccc1)N1C[C@@H]2[C@H](c3ccccc31)[C@H](CO)N2Cc1ccc(F)cc1	94	x	-1	x	x	x	x
CCc1ccc(OCC(=O)Nc2ccccc2-c2nc3ccccc3s2)cc1	x	0	x	x	x	x	x
Cc1ccc(-c2ccc([C@@H]3[C@@H](CO)N4CCCCN(S(=O)(=O)c5cccc(C)c5)C[C@H]34)cc2)cc1	107*	x	x	101*	115*	54*	104*
C[C@@H]1CN([C@H](C)CO)C(=O)CCCn2nncc2CO[C@H]1CN(C)Cc1ccc(-c2ccccc2)cc1	-53	x	1	x	x	x	x
CCc1cc2c3c(c(=O)oc2cc1OCc1cc(C(=O)O)oc1C)CCCC3	x	4	x	x	x	x	x
CO[C@@H](CN(C)C(=O)Nc1ccc(Cl)cc1)[C@@H](C)CN(Cc1ccccc1Cl)[C@@H](C)CO	109*	0	0	102*	49	39*	54*
COc1ccccc1C#Cc1ccc([C@H]2[C@H](CO)N3CCCCN(C(=O)C4CC4)C[C@@H]23)cc1	106*	x	x	109*	76	28	104*
SMILES	T cruzi growth-1	IDH1 R132H inh	GASC1 inh	T cruzi growth-2	T cruzi growth-3	3T3 cytotox	NIH3T3 tox 2
C/C=C/c1ccc2c(c1)O[C@@H](CN(C)Cc1ccccc1)[C@@H](C)CN([C@@H](C)CO)S2(=O)=O	37	-7	8	x	x	x	x
COCC(=O)NC[C@H]1N[C@H](CO)[C@H]1c1ccc(-c2ccccc2F)cc1	15	x	2	x	x	x	x
CC=Cc1ccc2n(c1=O)C[C@@H]1[C@@H](CO)[C@H](C(=O)NCC3CC3)N(CCC)[C@H]21 (mixture of isomers)	x	x	3	x	x	x	x
Cc1cccc(OCC(O)Cn2cnc3ccccc32)c1C (stereo unspecified)	x	0	x	x	x	x	x
CCOc1ccc2nc(SCC(=O)Nc3ccc(Br)cc3F)sc2c1	x	0	x	x	x	x	x
Cc1ccc(-c2nnc3c4ccccc4c(C)nn23)cc1S(=O)(=O)N1CCOCC1	x	0	x	x	x	x	x
Cc1ccc(NC(=O)CN(C)S(=O)(=O)c2ccccc2)c(C)c1	x	0	x	x	x	x	x
